High-throughput results deposited in PubChem BioAssay by NMMLSC.
Shown are actives, neighbours in structure and some others; about 2.3% of the full set was active somewhere.
MEKK2mut PB1 HTS = signal of MEK5 binding to mutant human MEKK2 PB1 domain; percent response, % at 10 µM; bead flow cytometry, Alexa488-MEK5 binding to MEKK2 mutant; 290,000 tested, 0.35% active; in the data active means percent response above about 24%, passing the limit was not always enough
ABCG2 block = human ABCG2 inhibition, ABCB1 as counter-screen; Q9UNQ0; IgMXP3 cells, JC-1 efflux, flow cytometry; inhibition, % at 6.6 µM; 190,000 tested, 0.1% active;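 active means inhibition above 80%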;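 further: 0% = DMSO and 100% = nicardipine control wells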
Target sequence (Q9UNQ0 whole entry, looked up): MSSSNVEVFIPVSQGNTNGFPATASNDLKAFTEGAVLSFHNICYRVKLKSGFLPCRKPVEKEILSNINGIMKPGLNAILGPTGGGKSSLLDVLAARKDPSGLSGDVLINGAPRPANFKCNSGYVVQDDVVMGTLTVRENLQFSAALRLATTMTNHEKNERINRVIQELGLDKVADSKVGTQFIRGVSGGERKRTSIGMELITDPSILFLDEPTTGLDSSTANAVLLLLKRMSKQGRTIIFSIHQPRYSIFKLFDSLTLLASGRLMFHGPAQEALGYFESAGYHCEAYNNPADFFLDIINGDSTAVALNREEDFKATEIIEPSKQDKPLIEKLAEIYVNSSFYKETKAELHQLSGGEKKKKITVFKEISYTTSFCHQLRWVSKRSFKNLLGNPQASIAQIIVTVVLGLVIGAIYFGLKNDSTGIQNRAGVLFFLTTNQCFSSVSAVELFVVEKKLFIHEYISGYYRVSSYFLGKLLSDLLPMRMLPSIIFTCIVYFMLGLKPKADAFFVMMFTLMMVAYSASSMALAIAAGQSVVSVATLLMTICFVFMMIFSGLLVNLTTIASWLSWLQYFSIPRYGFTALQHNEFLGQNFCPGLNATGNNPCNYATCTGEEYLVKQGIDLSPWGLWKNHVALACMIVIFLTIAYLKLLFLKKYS
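Measure – % inhibition of efflux relative to nicardipine and DMSO · Test system – ABCG2 IgMXP3 and barcoded ABCB1 CCRF-Adr cell mix · Control set – nicardipine as high control, DMSO as low control · Compound – one concentration, 6.6 µM final · Signal – flow cytometry of retained JC-1 fluorescence · Timing – 10 min exposure at 25 °C with rotation, no wash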
MEKK3 PB1 HTS = raises or lowers MEK5 binding to the human MEKK3 PB1 domain | binding response (% of control), % at 10 µM | bead-based flow cytometry, Alexa488-MEK5 binding to MEKK3; actives lie on both sides; 0 = blocked by unlabeled MEK5, 100 = vehicle | Q99759 | 290,000 tested, 1.4% active;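 active means binding response more than 3 SD above or below the average of its plate-row segment, actives on both sides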;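 further: Alexa488 bead fluorescence after subtracting the streptavidin-only scavenger bead signal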
MEKK2wt PB1 HTS = raises or lowers MEK5 binding to wildtype human MEKK2 PB1 domain. binding response (% of control), % at 10 µM. bead flow cytometry, Alexa488-MEK5 binding to MEKK2 WT; actives lie on both sides. AID 1531. 290,000 tested, 1.1% active; in the data active means binding response below about 67% or above about 130%
ABCB1 inh = inhibitors of human ABCB1 transporter, ABCG2 counter-screen; P08183; CCRF-Adr cells, JC-1 efflux, flow cytometry; inhibition, % at 6.6 µM; 190,000 tested, 0.067% active; in the data active means inhibition above about 40%;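 further: 0% = vehicle and 100% = reference inhibitor; higher value means more JC-1 retained so stronger ABCB1 efflux block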
MEKK2wt confirm = raises or lowers MEK5 binding to wildtype human MEKK2, retest. shares compounds with MEKK3 PB1 HTS. bead flow cytometry, Alexa488-MEK5 binding to MEKK2 WT; actives lie on both sides. 5,900 tested, 2.4% active. binding response (% of control), % at 10 µM; in the data active means binding response below about 16% or above about 210%; inactive means in between
MEKK2mut-MEK5 = signal of MEK5 binding to mutant human MEKK2, retest. shares compounds with MEKK3 PB1 HTS. bead flow cytometry, Alexa488-MEK5 binding to MEKK2 mutant. percent response, % at 10 µM. 5,900 tested, 2% active. AID 1893; in the data active means percent response mostly above about 71%, no sharp cut-off; inactive means mostly below about 38%;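 further: higher means compound restores mutant binding toward wildtype level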
MEKK3 confirm = confirmation of inhibitors of MEK5 binding to human MEKK3 | shares compounds with MEKK3 PB1 HTS | bead flow cytometry, Alexa488-MEK5 binding to MEKK3; stronger effect = lower value | binding response (% of control), % at 10 µM | 5,900 tested, 1.8% active | AID 1894;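 active means binding response below 72% of control, or above a set upper limit, though filed actives all read lower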;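 further: 100% = DMSO only wells and 0% = binding blocked by excess unlabeled MEK5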
Active calls of the source: *; . = no result shown; ! = not active in a repeat; [ ] = remark or other dose.

SMILES	MEKK2mut PB1 HTS	ABCG2 block	MEKK3 PB1 HTS	MEKK2wt PB1 HTS	ABCB1 inh	MEKK2wt confirm	MEKK2mut-MEK5	MEKK3 confirm
Cc1nc(SCC(O)CO)c([N+](=O)[O-])[nH]1 (configuration not stated)	16	0	112	138*	0	99	-2	97
CC(C)CCn1c(=O)c2sccc2n2c(CCCC(=O)N3CCN(c4ccccn4)CC3)nnc12	4	.	105	106	.	.	.	.
CCOC(=O)c1ccc(N(CC(=O)NC2CCCCC2)C(=O)CNC(=O)c2ccco2)cc1	1	.	98	99	.	.	.	.
O=C(CSc1ccc2nnc(CCNC(=O)c3ccc(F)cc3)n2n1)NCC1CCCO1 (configuration not stated)	6	.	99	107	.	.	.	.
COc1ccc(-n2cc(CNCCc3ncc(C)[nH]3)c(-c3ccccc3Cl)n2)cc1	-5	9	104	153*	5	167	38	108
CCOc1cc2c(C#N)c(N3CCCC3)nc(N)c2c(N)n1	3	.	102	106	.	.	.	.
O=C(Cc1cccs1)NCc1ccccc1Br	-3	.	100	99	.	.	.	.
COc1ccc(-n2nc(C(=O)NCC(=O)NCCCN3CCCCCC3)c3ccccc3c2=O)cc1Cl	28	4	102	149*	0	156	32	102
COc1ccc(C(=O)NCCC(=O)N2CCC3(CC2)NCCc2[nH]cnc23)cc1	3	.	102	101	.	.	.	.
O=C(CC1CC2CCC1C2)NCCc1ccc(Cl)cc1 (configuration not stated)	4	.	102	103	.	.	.	.
Cc1ccc(-c2csc3nc4c5ccccc5c(NCCCN5CCOCC5)nn4c(=O)c23)cc1	15	7	103	145*	3	175	34	105
O=C(C1CCCN(Cc2ccc([N+](=O)[O-])cc2)C1)N1CCCCC1 (configuration not stated)	10	.	110	108	.	.	.	.
CCOC(=O)/C(=C/c1ccc(OC(=O)c2ccncc2)cc1)C(C)=O	-9	16	98	88	5	.	.	.
CC1CCCN(C(=O)CN2C(=O)c3ccccc3C2=O)C1 (configuration not stated)	-35	5	29*[inhibitor]	13*[inhibitor]	-1	95	10	103
CCOc1nc(N(C)C)nc(-n2nnc(C(C)=O)c2C)n1	7	53	108	117	2	.	.	.
COc1ccc(SC[C@H](CC(C)C)N2CCN(CCc3ccccc3)CCC2=O)cc1	10	.	106	137*	.	124	14	104
Cc1cc2cc(CN(CC3CCCO3)C(=S)NCc3ccco3)c(=O)[nH]c2cc1C (configuration not stated)	0	20	147*	103	2	102	-1	100
COc1cc(/C=C(/C#N)c2nc3ccccc3c(=O)[nH]2)ccc1O	1	-1	140*	104	0	99	-4	101
Fc1ccccc1-c1nc(NCc2ccco2)c2ccccc2n1	-3	3	93	99	0	.	.	.
COc1ccc(-c2nn(-c3ccccc3)cc2/C=C/C(=O)OCC(=O)Nc2cccc(C#N)c2)cc1	2	1	130*	104	1	106	1	105
O=c1c2cc(N3CCOCC3)ccc2[nH]c(=S)n1CCN1CCCC1	2	27	101	101	9	.	.	.
CC(=O)c1ccc(N=C2C(=O)Nc3ccccc32)cc1	-8	.	56*[inhibitor]	20*[inhibitor]	.	96	-11	95
Cc1cc(Nc2ncc(Cl)cc2Cl)n(-c2ccccc2)n1	1	12	139*	108	1	110	6	104
CCC(=O)c1ccc(OCC(O)CN2CCN(C(c3ccccc3)c3ccccc3)CC2)cc1 (configuration not stated)	18	4	105	158*	2	114	8	103
COc1ccc2cc3c(N)nn(C(=O)c4ccccc4[N+](=O)[O-])c3nc2c1	-1	6	72*[inhibitor]	98	0	95	-3	97
SMILES	MEKK2mut PB1 HTS	ABCG2 block	MEKK3 PB1 HTS	MEKK2wt PB1 HTS	ABCB1 inh	MEKK2wt confirm	MEKK2mut-MEK5	MEKK3 confirm
Oc1ccccc1N1CCN(CC(O)COC2CCCc3ccccc32)CC1 (configuration not stated)	10	.	106	112	.	.	.	.
Cc1cc(C)n(-c2ccc(C(=O)NC(C)C)cc2)n1	-26	4	-1.0*[inhibitor]	-5.0*[inhibitor]	1	98	-8	96
O=C(CC(c1ccco1)S(=O)(=O)c1ccccc1)c1ccccc1 (configuration not stated)	1	1	136*	118	0	98	3	102
C=CCC(C)(NCc1ccccc1)c1ccco1 (configuration not stated)	-16	3	2.0*[inhibitor]	2.0*[inhibitor]	1	106	1	97
COc1ccccc1Oc1ccc(N2CC(C(=O)OCC(=O)c3ccccc3)CC2=O)cc1 (configuration not stated)	-13	.	6.0*[inhibitor]	9.0*[inhibitor]	.	101	-1	101
CC(=O)Nc1ccc(NC(=O)c2c([N+](=O)[O-])c(C(C)(C)C)nn2C)cc1	-5	.	94	97	.	.	.	.
COc1ccc(NC(=O)CN2C(=O)CSC(C)C2=O)c(OC)c1 (configuration not stated)	0	-8	137*	107	-1	101	1	103
O=C(Nc1cc(F)cc(F)c1)c1ccc(NCCc2ccccc2)c([N+](=O)[O-])c1	-1	4	96	100	1	.	.	.
CCn1c(C)c(C)c2cc(C(=O)NCCN3CCOCC3)ccc21	1	.	95	98	.	.	.	.
Cc1cccnc1NC(=O)C1CCCN1S(=O)(=O)c1ccc(Cl)cc1 (configuration not stated)	9	.	103	104	.	.	.	.
S=C(NCCCN1CCOCC1)N1CCN(c2nc(-c3ccc(Cl)cc3)cs2)CC1	47	3	109	163*	0	169	43	112
CCSc1ncnc2sc(C)c(C)c12	0	0	53*[inhibitor]	88	0	102	2	102
C(=C\c1nccc2c1[nH]c1ccccc12)/c1ccccc1	15	.	99	121	.	.	.	.
Cc1ccc(C(C(=O)NC2CCCCC2)N(C(=O)Cc2c[nH]c3ccccc23)c2ccccc2C)o1 (configuration not stated)	1	4	128*	105	1	102	1	101
